The source of these data is ChEMBL document CHEMBL1155278, “3,4-Diaryl-isoxazoles and -imidazoles as potent dual inhibitors of p38alpha mitogen activated protein kinase and casein kinase 1delta” (J Med Chem, 2009).

pIC50: −log10 of the molar value.

Experiment [1] has as its target RAC-beta serine/threonine-protein kinase (Homo sapiens) (UniProt P31751). Put plainly: Inhibition of PKBbeta assessed as residual activity at 10 uM by Cherenkov counting relative to control in presence of 50 uM ATP. Put shortly:
(§1)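 Single-concentration profiling at 10 μM in a 78-kinase panel. Kinase activity is expressed as a percentage of control assays run without compound.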

In experiment [2] the target is Serine/threonine-protein kinase N2 (Homo sapiens) (UniProt Q16513). As to the kind of experiment: Inhibition of PRK2 assessed as residual activity at 10 uM by Cherenkov counting relative to control in presence of 5 uM ATP. Put shortly: as §1
Serine/threonine-protein kinase N2 (Homo sapiens), sequence (Q16513 whole entry, looked up): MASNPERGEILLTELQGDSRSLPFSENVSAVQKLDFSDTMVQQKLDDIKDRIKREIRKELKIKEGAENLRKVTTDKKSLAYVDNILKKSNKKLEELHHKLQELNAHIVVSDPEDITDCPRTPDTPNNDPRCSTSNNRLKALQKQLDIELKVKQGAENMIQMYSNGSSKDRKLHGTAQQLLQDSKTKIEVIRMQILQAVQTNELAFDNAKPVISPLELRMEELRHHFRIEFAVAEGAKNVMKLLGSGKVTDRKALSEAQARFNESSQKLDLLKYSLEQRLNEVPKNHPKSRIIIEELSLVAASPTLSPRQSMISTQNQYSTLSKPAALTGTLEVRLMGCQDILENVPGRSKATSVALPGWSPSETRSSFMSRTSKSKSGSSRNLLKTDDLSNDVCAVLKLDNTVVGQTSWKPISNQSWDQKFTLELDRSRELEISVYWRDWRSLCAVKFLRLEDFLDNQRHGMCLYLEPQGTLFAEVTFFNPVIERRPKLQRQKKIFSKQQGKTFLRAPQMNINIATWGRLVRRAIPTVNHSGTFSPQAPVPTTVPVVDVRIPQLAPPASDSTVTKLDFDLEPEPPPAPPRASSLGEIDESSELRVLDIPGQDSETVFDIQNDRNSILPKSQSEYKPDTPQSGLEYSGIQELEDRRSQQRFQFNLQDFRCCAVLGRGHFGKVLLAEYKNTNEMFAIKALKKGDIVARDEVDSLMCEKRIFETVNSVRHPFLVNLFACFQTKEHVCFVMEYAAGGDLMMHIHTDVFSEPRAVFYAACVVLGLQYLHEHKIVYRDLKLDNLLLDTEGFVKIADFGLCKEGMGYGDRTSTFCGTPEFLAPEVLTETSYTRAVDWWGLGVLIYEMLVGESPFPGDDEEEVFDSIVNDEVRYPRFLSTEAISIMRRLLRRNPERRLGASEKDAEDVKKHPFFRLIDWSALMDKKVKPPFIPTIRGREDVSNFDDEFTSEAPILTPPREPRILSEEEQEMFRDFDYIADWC
For experiment [3], the target named is T1, Protein kinase C zeta type (Homo sapiens) (UniProt Q05513).
T1 sequence (whole entry): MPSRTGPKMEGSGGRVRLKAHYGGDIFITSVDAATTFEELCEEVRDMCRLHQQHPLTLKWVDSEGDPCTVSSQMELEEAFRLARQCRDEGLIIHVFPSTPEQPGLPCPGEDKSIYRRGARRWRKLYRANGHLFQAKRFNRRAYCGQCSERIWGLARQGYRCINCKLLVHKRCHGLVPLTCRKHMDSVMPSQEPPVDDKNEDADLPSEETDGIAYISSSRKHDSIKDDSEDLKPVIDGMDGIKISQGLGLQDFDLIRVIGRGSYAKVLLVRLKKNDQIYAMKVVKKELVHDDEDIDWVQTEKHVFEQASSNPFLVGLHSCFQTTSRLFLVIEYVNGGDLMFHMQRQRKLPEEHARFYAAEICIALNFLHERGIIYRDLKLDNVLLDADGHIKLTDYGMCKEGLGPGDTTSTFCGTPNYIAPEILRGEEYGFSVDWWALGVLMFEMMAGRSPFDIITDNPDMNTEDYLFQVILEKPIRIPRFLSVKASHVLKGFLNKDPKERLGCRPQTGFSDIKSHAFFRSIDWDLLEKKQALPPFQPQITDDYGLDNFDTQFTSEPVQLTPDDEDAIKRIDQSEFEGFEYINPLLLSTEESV
Put plainly: Inhibition of PKCzeta assessed as residual activity at 10 uM by Cherenkov counting relative to control in presence of 5 uM ATP. In a few lines:
as §1

In experiment [4] the target is MAP kinase-interacting serine/threonine-protein kinase 1 (Homo sapiens) (UniProt Q9BUB5). As to the kind of experiment: Inhibition of MNK1 assessed as residual activity at 10 uM by Cherenkov counting relative to control in presence of 50 uM ATP.
MAP kinase-interacting serine/threonine-protein kinase 1 (Homo sapiens), sequence (Q9BUB5 whole entry, looked up): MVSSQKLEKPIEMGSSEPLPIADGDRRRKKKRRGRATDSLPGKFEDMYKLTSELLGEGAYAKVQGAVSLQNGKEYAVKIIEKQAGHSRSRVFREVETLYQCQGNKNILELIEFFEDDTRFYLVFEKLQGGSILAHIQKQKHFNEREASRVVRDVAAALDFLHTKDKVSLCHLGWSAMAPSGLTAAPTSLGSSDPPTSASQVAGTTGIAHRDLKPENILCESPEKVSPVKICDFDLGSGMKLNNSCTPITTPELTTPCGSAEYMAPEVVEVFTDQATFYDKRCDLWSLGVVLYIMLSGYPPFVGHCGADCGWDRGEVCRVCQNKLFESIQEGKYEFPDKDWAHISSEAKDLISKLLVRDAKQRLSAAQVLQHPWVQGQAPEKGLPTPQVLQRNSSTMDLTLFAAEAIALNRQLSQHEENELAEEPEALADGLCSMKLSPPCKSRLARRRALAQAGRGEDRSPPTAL
Experiment [5] has as its target T2, Serine/threonine-protein kinase 3 (Homo sapiens) (UniProt Q13188).
T2 sequence (whole entry): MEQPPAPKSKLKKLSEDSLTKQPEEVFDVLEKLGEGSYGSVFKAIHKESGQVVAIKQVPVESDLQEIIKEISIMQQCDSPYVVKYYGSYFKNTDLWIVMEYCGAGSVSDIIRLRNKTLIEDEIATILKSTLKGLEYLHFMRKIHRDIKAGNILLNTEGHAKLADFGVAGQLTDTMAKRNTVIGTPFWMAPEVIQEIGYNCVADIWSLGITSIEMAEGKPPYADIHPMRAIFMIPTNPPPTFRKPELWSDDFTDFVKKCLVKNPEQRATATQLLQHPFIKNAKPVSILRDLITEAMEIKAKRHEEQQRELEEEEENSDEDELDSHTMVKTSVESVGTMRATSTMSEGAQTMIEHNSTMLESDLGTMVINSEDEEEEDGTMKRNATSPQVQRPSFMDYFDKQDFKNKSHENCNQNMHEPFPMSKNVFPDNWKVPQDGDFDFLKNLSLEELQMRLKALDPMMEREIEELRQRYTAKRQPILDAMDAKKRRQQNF
Put plainly: Inhibition of MST2 assessed as residual activity at 10 uM by Cherenkov counting relative to control in presence of 20 uM ATP.

The target of experiment [6] is Homeodomain-interacting protein kinase 2 (Homo sapiens) (UniProt Q9H2X6). As to the kind of experiment: Inhibition of HIPK2 assessed as residual activity at 10 uM by Cherenkov counting relative to control in presence of 5 uM ATP. In a few lines:
(§2)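 Single-point profiling at 10 µM in a panel of 78 protein kinases. Kinase activity is expressed as a percentage relative to control assays without compound.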

In experiment [7] the target is Serine/threonine-protein kinase PAK 4 (Homo sapiens) (UniProt O96013). Put plainly: Inhibition of PAK4 assessed as residual activity at 10 uM by Cherenkov counting relative to control in presence of 5 uM ATP.
Serine/threonine-protein kinase PAK 4 (Homo sapiens), sequence (O96013 whole entry, looked up): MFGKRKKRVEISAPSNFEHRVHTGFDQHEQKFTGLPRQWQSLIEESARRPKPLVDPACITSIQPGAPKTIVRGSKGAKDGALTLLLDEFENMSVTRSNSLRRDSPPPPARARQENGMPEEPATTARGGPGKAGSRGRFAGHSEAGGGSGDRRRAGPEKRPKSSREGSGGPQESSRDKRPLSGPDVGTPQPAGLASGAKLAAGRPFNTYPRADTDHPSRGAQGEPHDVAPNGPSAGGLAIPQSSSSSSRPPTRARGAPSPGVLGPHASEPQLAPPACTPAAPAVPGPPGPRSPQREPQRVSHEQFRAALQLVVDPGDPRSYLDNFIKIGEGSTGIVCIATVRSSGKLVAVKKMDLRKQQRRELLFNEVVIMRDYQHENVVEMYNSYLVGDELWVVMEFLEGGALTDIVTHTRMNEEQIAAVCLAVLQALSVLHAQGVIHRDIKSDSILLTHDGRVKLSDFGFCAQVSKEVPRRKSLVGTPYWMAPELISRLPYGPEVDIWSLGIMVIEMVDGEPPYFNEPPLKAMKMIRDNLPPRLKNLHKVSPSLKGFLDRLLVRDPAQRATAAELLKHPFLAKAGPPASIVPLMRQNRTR
Experiment [8] deals with Serine/threonine-protein kinase PAK 6 (Homo sapiens) (UniProt Q9NQU5). Put plainly: Inhibition of PAK6 assessed as residual activity at 10 uM by Cherenkov counting relative to control in presence of 20 uM ATP.
The target in experiment [9] is Ephrin type-A receptor 2 (Homo sapiens) (UniProt P29317). Put plainly: Inhibition of EPHA2 assessed as residual activity at 10 uM by Cherenkov counting relative to control in presence of 50 uM ATP. In a few lines:
as §2

In experiment [10] the target is Tyrosine-protein kinase Yes (Homo sapiens) (UniProt P07947). Put plainly: Inhibition of YES1 assessed as residual activity at 10 uM by Cherenkov counting relative to control in presence of 20 uM ATP. In a few lines: as §1
Tyrosine-protein kinase Yes (Homo sapiens), sequence (P07947 2-543 limits assumed): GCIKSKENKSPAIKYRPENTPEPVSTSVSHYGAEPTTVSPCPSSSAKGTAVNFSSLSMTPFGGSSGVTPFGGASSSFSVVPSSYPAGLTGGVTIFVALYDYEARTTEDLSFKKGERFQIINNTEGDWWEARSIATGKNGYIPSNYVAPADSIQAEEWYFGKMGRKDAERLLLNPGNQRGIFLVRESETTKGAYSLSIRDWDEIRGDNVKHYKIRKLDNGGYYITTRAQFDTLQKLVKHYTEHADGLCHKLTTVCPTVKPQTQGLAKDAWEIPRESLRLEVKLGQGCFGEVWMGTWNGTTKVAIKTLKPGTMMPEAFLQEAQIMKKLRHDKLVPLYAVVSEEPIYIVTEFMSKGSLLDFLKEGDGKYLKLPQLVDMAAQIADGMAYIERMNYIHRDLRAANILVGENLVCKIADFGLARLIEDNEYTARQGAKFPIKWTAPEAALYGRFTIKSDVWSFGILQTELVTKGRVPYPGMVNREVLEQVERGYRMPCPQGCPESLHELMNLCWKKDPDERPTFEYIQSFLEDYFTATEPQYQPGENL
The target of experiment [11] is Casein kinase I isoform delta (Rattus norvegicus, UniProt Q06486). As to the kind of experiment: Inhibition of GST-fused rat CK1delta by Cherenkov counting in presence of 20 uM ATP.
Casein kinase I isoform delta, sequence (Q06486 whole entry, the tested form may be a part, canonical isoform): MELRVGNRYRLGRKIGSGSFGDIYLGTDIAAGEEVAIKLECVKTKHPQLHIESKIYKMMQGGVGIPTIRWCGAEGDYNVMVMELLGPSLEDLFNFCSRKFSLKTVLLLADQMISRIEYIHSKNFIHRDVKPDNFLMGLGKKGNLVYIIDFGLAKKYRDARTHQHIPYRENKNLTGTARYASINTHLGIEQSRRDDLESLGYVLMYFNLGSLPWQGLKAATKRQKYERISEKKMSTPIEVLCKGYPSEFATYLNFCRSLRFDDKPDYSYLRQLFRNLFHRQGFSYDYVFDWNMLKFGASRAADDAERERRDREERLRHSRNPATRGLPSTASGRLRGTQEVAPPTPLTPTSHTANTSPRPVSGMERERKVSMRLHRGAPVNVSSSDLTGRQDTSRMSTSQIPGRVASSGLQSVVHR
In experiment [12] the target is RAC-beta serine/threonine-protein kinase (Homo sapiens) (UniProt P31751). Put plainly: Inhibition of PKBbeta assessed as residual activity at 0.1 uM by Cherenkov counting relative to control in presence of 50 uM ATP. In a few lines: (§3)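 Single-concentration screen at 0.1 μM in a 76-kinase panel. ATP for each kinase was set near its Km for ATP. Residual activity is given as a percentage of control assays without compound, mean of n = 3 ± SD.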
RAC-beta serine/threonine-protein kinase (Homo sapiens), sequence (P31751 whole entry): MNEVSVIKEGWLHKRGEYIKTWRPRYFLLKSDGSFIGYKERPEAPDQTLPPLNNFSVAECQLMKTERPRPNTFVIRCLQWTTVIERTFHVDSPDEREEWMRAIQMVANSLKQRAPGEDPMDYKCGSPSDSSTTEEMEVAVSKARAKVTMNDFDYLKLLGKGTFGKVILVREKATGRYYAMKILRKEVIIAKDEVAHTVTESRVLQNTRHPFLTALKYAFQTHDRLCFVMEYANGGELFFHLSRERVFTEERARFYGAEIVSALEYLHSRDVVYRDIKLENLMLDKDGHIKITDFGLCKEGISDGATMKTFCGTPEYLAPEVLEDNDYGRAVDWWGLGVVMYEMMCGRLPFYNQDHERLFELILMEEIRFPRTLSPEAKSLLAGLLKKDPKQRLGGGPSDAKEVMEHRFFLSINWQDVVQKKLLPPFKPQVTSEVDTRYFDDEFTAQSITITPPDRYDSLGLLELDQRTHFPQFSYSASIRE

Experiment [13] addresses Calcium/calmodulin-dependent protein kinase type 1 (Homo sapiens) (UniProt Q14012). Put plainly: Inhibition of CAMK1 assessed as residual activity at 0.1 uM by Cherenkov counting relative to control in presence of 50 uM ATP. In a few lines: (§4)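 Single-concentration screen at 0.1 µM across a panel of 76 protein kinases. Each kinase was run at an ATP concentration approximating its ATP Km. Results are % mean residual activity versus control assays without compound (n = 3 ± SD).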

Experiment [14] has as its target Myosin light chain kinase, smooth muscle (Homo sapiens) (UniProt Q15746). Put plainly: Inhibition of smooth muscle MLCK assessed as residual activity at 0.1 uM by Cherenkov counting relative to control in presence of 50 uM ATP. Put shortly: as §3
The target of experiment [15] is Serine/threonine-protein kinase Chk2 (Homo sapiens) (UniProt O96017). As to the kind of experiment: Inhibition of CHK2 assessed as residual activity at 0.1 uM by Cherenkov counting relative to control in presence of 20 uM ATP. In a few lines:
as §4

For experiment [16], the target named is Proto-oncogene tyrosine-protein kinase Src (Homo sapiens) (UniProt P12931). As to the kind of experiment: Inhibition of Src assessed as residual activity at 0.1 uM by Cherenkov counting relative to control in presence of 50 uM ATP. In a few lines: as §3
Proto-oncogene tyrosine-protein kinase Src (Homo sapiens), sequence (P12931 2-536 limits assumed): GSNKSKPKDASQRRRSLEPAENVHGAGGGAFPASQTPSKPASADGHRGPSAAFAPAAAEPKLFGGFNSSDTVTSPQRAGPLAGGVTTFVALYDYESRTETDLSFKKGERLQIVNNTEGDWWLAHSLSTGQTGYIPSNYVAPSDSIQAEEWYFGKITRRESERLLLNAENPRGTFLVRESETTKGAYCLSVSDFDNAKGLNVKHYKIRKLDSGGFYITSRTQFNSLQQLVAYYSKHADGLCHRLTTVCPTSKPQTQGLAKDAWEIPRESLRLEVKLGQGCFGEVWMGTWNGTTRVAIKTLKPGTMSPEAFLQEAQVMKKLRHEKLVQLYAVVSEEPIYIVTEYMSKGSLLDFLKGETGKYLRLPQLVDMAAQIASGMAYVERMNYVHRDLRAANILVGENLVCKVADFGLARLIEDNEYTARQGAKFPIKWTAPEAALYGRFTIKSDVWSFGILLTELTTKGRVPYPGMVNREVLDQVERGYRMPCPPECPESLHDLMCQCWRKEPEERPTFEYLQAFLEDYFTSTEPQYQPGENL
For experiment [17], the target named is Insulin receptor-related protein (Homo sapiens) (UniProt P14616). As to the kind of experiment: Inhibition of IRR assessed as residual activity at 0.1 uM by Cherenkov counting relative to control in presence of 5 uM ATP. In a few lines:
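Single-concentration selectivity screen at 0.1 μM against a panel of 76 protein kinases. Each kinase was run at an ATP level approximating its Km for ATP. Output is mean residual activity as % of the control assay without compound, n = 3 ± SD.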

Calcium/calmodulin-dependent protein kinase type 1 (Homo sapiens), sequence (Q14012 whole entry, looked up): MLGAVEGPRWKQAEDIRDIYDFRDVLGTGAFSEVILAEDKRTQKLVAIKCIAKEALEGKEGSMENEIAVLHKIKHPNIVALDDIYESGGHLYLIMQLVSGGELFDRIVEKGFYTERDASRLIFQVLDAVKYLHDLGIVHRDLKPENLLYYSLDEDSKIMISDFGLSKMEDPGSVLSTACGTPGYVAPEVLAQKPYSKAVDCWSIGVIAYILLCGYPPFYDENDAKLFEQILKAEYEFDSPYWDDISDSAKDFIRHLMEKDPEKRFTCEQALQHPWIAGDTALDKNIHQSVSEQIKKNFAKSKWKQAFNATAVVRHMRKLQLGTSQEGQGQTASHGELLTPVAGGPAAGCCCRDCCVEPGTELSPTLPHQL
Serine/threonine-protein kinase Chk2 (Homo sapiens), sequence (O96017 whole entry): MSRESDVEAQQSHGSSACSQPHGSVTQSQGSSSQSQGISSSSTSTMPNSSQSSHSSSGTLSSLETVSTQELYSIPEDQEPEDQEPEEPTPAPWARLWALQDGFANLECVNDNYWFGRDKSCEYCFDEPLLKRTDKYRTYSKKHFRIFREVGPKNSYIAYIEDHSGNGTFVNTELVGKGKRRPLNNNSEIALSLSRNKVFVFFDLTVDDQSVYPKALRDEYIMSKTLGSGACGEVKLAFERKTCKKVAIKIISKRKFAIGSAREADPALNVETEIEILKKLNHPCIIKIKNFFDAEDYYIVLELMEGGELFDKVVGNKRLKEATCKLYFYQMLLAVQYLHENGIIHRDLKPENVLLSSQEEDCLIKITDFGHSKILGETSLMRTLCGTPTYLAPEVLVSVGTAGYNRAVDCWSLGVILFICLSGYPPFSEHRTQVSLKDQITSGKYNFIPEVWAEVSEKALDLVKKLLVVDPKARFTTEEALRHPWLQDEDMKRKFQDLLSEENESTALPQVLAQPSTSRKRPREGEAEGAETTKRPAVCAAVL

`CC(C)c1noc(-c2ccc(F)cc2)c1-c1ccncc1`: the Activity in experiment [1] came to 104%; in experiment [2] it was 98%; in [3], 91%; in experiment [4], 89%; in experiment [5], 95%; in [6] it was 103%. For the same compound, the Activity in [7] was determined as 107%; in experiment [8] it was 102%; in experiment [9] it was 81%; in [10] it was 101%.

`CC(C)c1onc(-c2ccc(F)cc2)c1-c1ccncc1`: the Activity in experiment [1] stood at 101%; in [2] it was 88%; in experiment [3], 81%; in experiment [4] it was 96%; in experiment [5], 95%; in experiment [6], 103%. Besides, the Activity was found to be 106% in experiment [7], 100% in [8], 79% in experiment [9] and 82% in [10]. Besides, the pIC50 in [11] is 6.64.

Consider `COc1ccc(/C=C/C(=O)Nc2cc(-c3[nH]c([S+](C)[O-])nc3-c3ccc(F)cc3)ccn2)c(OC)c1` (stereo not given), for which, in experiment [11], the negative logarithm of the IC50 (pIC50) was 7.96. Also, the Activity was 100% in experiment [12]; 98% in experiment [13]; 93% in experiment [14]; 85% in [15]; 63% in [16]; 83% in [17].

As to `COc1ccc(/C=C/C(=O)Nc2cc(-c3[nH]c(SC)nc3-c3ccc(F)cc3)ccn2)c(OC)c1`, the pIC50 in experiment [11] was 8.30. The Activity was determined as 98% in [12]; 92% in experiment [13]; 82% in [14]; 79% in experiment [15]; 49% in experiment [16]; 61% in experiment [17].

Broadly, the pIC50 is the negative decadic logarithm of the IC50, by convention in mol/L.
